Assay outcomes as filed in PubChem.
An excerpt weighted towards active compounds, which were near 2.1% of everything screened.
STEP inh = STEP (human) phosphatase inhibition. inhibition, % at 20 µM. 360,000 tested, 0.25% active. recombinant STEP, OMFP fluorogenic substrate, fluorescence;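 active = inhibition at 20 µM, scaled per plate between control wells, above about 37%, limit read from the data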;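 also: 0% = DMSO with enzyme and substrate and 100% = substrate only without enzyme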
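Assay system: isolated STEP enzyme. Buffer or medium: pH 6.0 Bis-Tris with DTT and Tween 20. Also added: fluorogenic phosphatase substrate OMFP at 25 µM final. Dosing: 20 µM, 1% DMSO. Timing: 20 min reaction, room temperature, in the dark. Measured by: fluorescence intensity, excitation 480 nm, emission 540 nm. Evaluation: normalized % inhibition.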
Scp1 inh = blocks human Scp-1 phosphatase activity | Q9GZU7 | Recombinant Scp1, phosphopeptide, malachite green phosphate absorbance | inhibition, % at 20 µM | 340,000 tested, 0.88% active;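 active = inhibition above about 50% at 20 µM, limit read from the data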;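 also: plate controls were DMSO wells with enzyme for no effect and wells lacking enzyme for full effect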
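Test system: SCP-1 phosphatase catalytic domain, residues 76-261; measured by: colorimetric phosphate reagent with accelerator and stabiliser, absorbance at 630 nm; timing: enzyme reaction 45 min at room temperature, colour 5 min, stabilisation 30 min; also added: Phosphorylated 17-residue peptide substrate; compound dosing: one concentration, 20 µM, with 1.0% DMSO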
SUMO1-SIM PPI = modulators of human SUMO1-mediated protein-protein interactions; P63165; SUMO1 binding to a labelled peptide, TR-FRET, 1 h; inhibition, % at 20 µM; 360,000 tested, 0.33% active; AID 602429; in the data active = inhibition above about 37%
DNMT1 block = blocks human DNA methyltransferase DNMT1 | P26358 | DNMT1 molecular beacon, Hinp1I cleavage, fluorescence | inhibition (reported as % activation of signal), % at 10 µM | 360,000 tested, 0.83% active | AID 588458; in the data active = inhibition above about 50%
Target sequence (P26358 504-1616 limits assumed): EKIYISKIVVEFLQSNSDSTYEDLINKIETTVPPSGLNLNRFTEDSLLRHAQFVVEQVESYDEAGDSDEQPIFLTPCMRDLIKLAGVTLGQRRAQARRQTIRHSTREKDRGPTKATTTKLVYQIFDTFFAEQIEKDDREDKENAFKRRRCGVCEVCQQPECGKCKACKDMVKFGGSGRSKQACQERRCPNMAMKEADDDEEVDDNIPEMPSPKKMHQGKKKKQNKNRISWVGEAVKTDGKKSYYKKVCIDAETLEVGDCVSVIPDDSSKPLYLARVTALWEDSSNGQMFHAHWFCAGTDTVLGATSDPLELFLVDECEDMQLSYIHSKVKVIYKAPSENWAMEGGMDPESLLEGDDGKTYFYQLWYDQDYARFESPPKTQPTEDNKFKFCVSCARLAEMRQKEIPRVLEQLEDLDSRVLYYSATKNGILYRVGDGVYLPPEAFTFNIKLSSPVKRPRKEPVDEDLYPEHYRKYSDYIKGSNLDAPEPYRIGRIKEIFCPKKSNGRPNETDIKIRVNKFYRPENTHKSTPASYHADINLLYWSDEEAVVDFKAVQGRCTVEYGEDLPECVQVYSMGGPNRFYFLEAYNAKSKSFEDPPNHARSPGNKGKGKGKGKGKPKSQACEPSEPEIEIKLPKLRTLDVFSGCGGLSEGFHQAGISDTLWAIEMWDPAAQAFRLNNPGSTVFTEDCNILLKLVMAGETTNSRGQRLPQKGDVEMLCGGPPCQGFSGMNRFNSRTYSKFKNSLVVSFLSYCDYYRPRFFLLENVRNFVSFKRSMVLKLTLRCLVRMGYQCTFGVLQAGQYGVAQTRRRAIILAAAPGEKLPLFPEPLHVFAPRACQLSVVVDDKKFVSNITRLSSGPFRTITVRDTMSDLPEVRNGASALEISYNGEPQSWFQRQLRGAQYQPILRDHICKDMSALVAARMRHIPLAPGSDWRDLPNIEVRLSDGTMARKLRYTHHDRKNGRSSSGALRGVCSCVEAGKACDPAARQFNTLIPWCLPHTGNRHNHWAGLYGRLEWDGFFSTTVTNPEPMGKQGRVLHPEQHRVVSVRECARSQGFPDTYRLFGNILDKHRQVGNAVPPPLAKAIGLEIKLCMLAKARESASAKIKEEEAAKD
GRK2 aptamer HTS = inhibitors of human GRK2 displacing RNA aptamer; P25098; bead flow cytometry, FAM-aptamer displacement from GRK2; inhibition of aptamer binding, % at 10 µM; 330,000 tested, 0.59% active; AID 488847;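 active = inhibition of aptamer binding above 40%, roughly 3 SD of noise, on plates passing a quality check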;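 also: median bead fluorescence of bound FAM aptamer so fluorescent compounds give negative values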
LMPTP block = LMPTP (human) inhibition; 360,000 tested, 0.22% active; recombinant LMPTP-A, OMFP fluorogenic substrate, fluorescence intensity; P24666; AID 651560; inhibition, % at 20 µM;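 active = compounds that cut the enzyme signal by at least half of the control window in the single-dose screen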;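 also: plate controls were DMSO wells with enzyme plus substrate for no effect and substrate without enzyme for full effect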
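material = LMPTP-A | quantity = 0.625 nM enzyme | reagent = OMFP substrate, 400 µM final | buffer or medium = Bis-Tris pH 6.0, DTT, detergent | detection = endpoint fluorescence intensity from OMFP dephosphorylation | dosing = single 20 µM dose | read-out basis = % inhibition relative to no-enzyme and uninhibited control wells | control set = no-enzyme and uninhibited controls | timing = 50 min at room temperature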
GRK2 inh confirm = confirmation of human GRK2 inhibitors displacing RNA aptamer | shares compounds with GRK2 aptamer HTS | AID 504451 | aptamer displacement, % at 10 µM | 2,000 tested, 4% active | bead-bound GRK2, FAM-aptamer displacement, flow cytometry;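 active = aptamer displacement above 40%, near three times the noise of non-fluorescent compounds, on plates passing quality checks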;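 also: negative values mostly reflect intrinsic compound fluorescence rather than true enhancement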
Aptamer quench SP = counter-screen for GRK2 aptamer inhibitors: fluorescent aptamer quenchers | fluorescence response (% of DMSO), % at 10 µM | AID 504580 | Carboxyfluorescein RNA aptamer on beads, flow cytometry quenching; hits give low values | 2,000 tested, under 10 active | shares compounds with GRK2 aptamer HTS;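 active = compounds that quench the bead-bound fluorescent RNA probe, cutting fluorescence to under half of the solvent control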;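 also: counterscreen run without GRK2 so only probe quenching by compound is measured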
GRK2 CP2 = confirmation of human GRK2 inhibitors binding RNA aptamer site. shares compounds with GRK2 aptamer HTS. bead-bound GRK2, FAM-aptamer displacement, flow cytometry. AID 504782. 360 tested, under 10 active. inhibition of aptamer binding, % at 10 µM;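 active = inhibition of aptamer binding above 40%, about triple the noise seen with nonglowing compounds, on plates passing quality control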;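 also: negative values mostly come from compounds that fluoresce themselves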
FAM quench CP2 = aptamer fluorescence quenching in GRK2 counter-screen | fluorescence response vs DMSO, % at 10 µM | 360 tested, under 10 active | carboxyfluorescein RNA aptamer beads, flow cytometry quenching; hits give low values | shares compounds with GRK2 aptamer HTS | AID 588494;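 active = response vs DMSO under 50%, meaning signal dropped by over half, treated as fluorescence quencher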;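 also: labelled aptamer on streptavidin beads without GRK2 as a quench counter-screen; 100% = bead fluorescence of DMSO wells and lower means quenching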
Numbers without * were called inactive; . = no result shown.

SMILES	STEP inh	Scp1 inh	SUMO1-SIM PPI	DNMT1 block	GRK2 aptamer HTS	LMPTP block	GRK2 inh confirm	Aptamer quench SP	others
CC1(C)CC(NCCN2CCN(C3=CC(=C(C#N)C#N)CC(C)(C)C3)CC2)=CC(=C(C#N)C#N)C1	1	5	-4	-15	2	2	.	.
O=C(Nc1nc2ccc(F)cc2s1)C1=COCCO1	0	-1	7	-2	0	1	.	.
CCSc1nc2sc3c(c2c(=O)n1CC)CCC3	4	14	8	15	3	3	.	.	GRK2 CP2=16;FAM quench CP2=99
O=C(CSc1nncc2ccccc12)Nc1cccc(C(=O)O)c1	1	-6	5	0	2	-2	.	.
COc1ccc([C@H]2N[C@]3(CCCN(Cc4ccc(C(F)(F)F)cc4)C3=O)[C@H]3C(=O)N(C)C(=O)[C@@H]23)cc1	4	.	1	-1	.	-1	.	.
CCN(CC)Cc1csc(C(N)=O)c1	0	-1	-2	-3	14	-2	-3	101
O=C(Nc1cccc(S(=O)(=O)NC2=NCCC2)c1)C1CC(=O)N(c2ccc3c(c2)OCCO3)C1 (centres undefined)	-2	24	1	9	1	0	2	97
CCNc1nc(NCC)n2c(SCC(=O)Nc3ccc(NC(C)=O)cc3)nnc2n1	-1	46	6	31	31	1	.	.	GRK2 CP2=0;FAM quench CP2=106
CCCCCCCCN1C(=O)[C@H](CC(=O)N2CCCCC2)C[C@@]2(C(=O)OC)CCCCC=C12	.	.	3	.	.	2	.	.
Nc1[nH]c(=O)[nH]c(=O)c1N=Nc1cccc(Cl)c1	3	35	-18	0	3	1	.	.
O=C(O)C(O)Cc1c[nH]c2ccccc12 (centres undefined)	2	10	7	0	67*	-1	2	100
CCC(C)(C)NC(=O)c1ccc2c(c1)S(=O)(=O)c1ccccc1C2=O	1	-5	-28	0	54*	0	-1	99
CCn1cc(CNC(=O)C2C3CCC(C3)C2C(=O)O)cn1 (centres undefined)	-2	6	0	1	40	-1	3	102
Cc1ccc(C(=O)NCCc2nnc3ccc(SCC(=O)Nc4nnc(C)s4)nn23)cc1	-1	.	0	4	.	2	.	.
COCCN(C(=S)Nc1ccc(OC)cc1)C1CCN(C(C)C)CC1	5	0	-2	2	0	-3	.	.
COc1cc2c(cc1OC)C(C)N(S(=O)(=O)c1ccc(C)cc1)CC2 (centres undefined)	-2	-34	10	0	49*	1	-10	94
Cc1cc(N2CCOCC2)ccc1/C=C1\NC(=O)N(CC(=O)Nc2ccccc2C)C1=O	0	-2	-14	46	0	0	2	100
COc1ccc(Cl)cc1NC(=S)NC(=O)c1ccco1	-2	-9	-2	-7	44*	3	.	.	GRK2 CP2=8;FAM quench CP2=100
O=C(NCC1CCCN1S(=O)(=O)c1cccs1)c1cccc(F)c1 (centres undefined)	-2	-4	0	0	0	1	.	.
CC1CCN(C(C(=O)Nc2ccc3c(c2)OCO3)c2ccccc2)CC1 (centres undefined)	-3	-6	4	1	43*	-1	-1	102
COc1ccc(Cc2c(-c3ccccc3)nc3ccc(Cl)cn23)c(C)c1	3	.	2	-9	.	-1	.	.
COc1ccc(Cn2c(=O)[nH]c3cc(C(=O)N4CCN(c5ccc(OC)cc5)CC4)ccc3c2=O)cc1	-2	-5	6	4	0	-1	.	.
COc1ccc(CCNC(=O)C(=O)NCC2OCCN2S(=O)(=O)c2cc(F)ccc2F)cc1OC (centres undefined)	3	-6	21	-3	78*	1	-3	99
COCCN1C(=O)/C(=C/c2ccc(N3CCCC3)cc2)SC1=S	-28	-3	-15	12	57*	4	-17	142
O=C(CSc1oc(-c2cccs2)nc1S(=O)(=O)c1ccc(F)cc1)NCC1CCCO1 (centres undefined)	6	10	-1	-5	42*	0	2	102
SMILES	STEP inh	Scp1 inh	SUMO1-SIM PPI	DNMT1 block	GRK2 aptamer HTS	LMPTP block	GRK2 inh confirm	Aptamer quench SP	others
COC(=O)Cc1ccc(NC(=O)c2ccc(NC(=O)c3ccco3)cc2)cc1	0	-3	3	-1	1	3	.	.
O=C(Cc1ccccc1)Nc1ccc(NC(=O)C2CC2)nc1	2	6	-2	1	2	0	.	.
CN(C)c1ccc(-n2cccc2)cc1	0	-7	-2	-13	0	0	.	.	GRK2 CP2=-7;FAM quench CP2=102
O=C(CCCCn1c(=O)[nH]c2ccsc2c1=O)NCc1ccc2c(c1)OCO2	-1	-12	-2	-1	2	1	.	.
CC1(C)NC(=O)N(CCCCOc2ccc(Cl)cc2)C1=O	-1	-7	-3	-3	70*	-1	-3	97
O=C(CCN1C(=O)C2CC=CCC2C1=O)Nc1cccc(S(=O)(=O)N2CCCCC2)c1 (centres undefined)	-4	-4	3	2	1	0	-8	108
O=C(CCS(=O)(=O)c1ccccc1)Nc1ccc(Cl)cn1	-2	24	7	10	14	-1	9	105
COc1ccc(OCC(=O)Nc2nnc(S(=O)(=O)N3CCCCCC3)s2)cc1	-2	-12	11	3	2	-1	.	.
CCOC(=O)C(=O)NCc1ccc(/C=C2/N=C(C)C(C(=O)OCC)=C2O)o1	-3	-1	-4	15	0	1	.	.
COc1ccc(CN([C@H](C)CO)S(=O)(=O)N(Cc2ccccc2)[C@H](CO)C(C)C)cc1	-4	-8	4	1	46*	2	-3	96
O=C(CNc1cccc(F)c1)Nc1cccc(S(=O)(=O)N2CCCCC2)c1	0	-7	1	2	.	-1	.	.
CCC1Oc2ccccc2N(CC(=O)NCCCN2CCCCC2C)C1=O (centres undefined)	-1	-7	-2	1	61*	-2	-9	111
COc1ccc2c3c(ccc2c1)C(=O)/C(=C/O)CC3	2	-16	-8	-11	.	2	.	.
